Activity calls are given as the source filed them. The calls are words filed in the database; no cut-off is given here.
How the values were obtained:
HEK293 [1] = assay: Inhibition of Wnt3a activated Wnt/beta-catenin/Axin signaling (unknown origin) expressed in HEK293 cells assessed as degradation of beta-catenin by measuring decrease in beta-catenin protein expression at 1 to 10 uM after 2 hrs by Western blot method; assay type: cell-based; conditions: Homo sapiens
In short: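 HEK293 cells stimulated with WNT3a were treated with compound for 2 h. Cells were lysed in 10 mM HEPES, 100 μM EDTA, 10 mM KCl, 0.5% NP40, protein was quantified by BCA, and β-catenin and Axin1 were resolved on 10% SDS-PAGE and immunoblotted.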

HEK293 [2] = assay: Inhibition of 25 to 50 mM LiCl activated Wnt/beta-catenin signaling (unknown origin) expressed in HEK293 cells harboring TCF/LEF-responsive luciferase at 0.1 uM preincubated with cells followed by LiCl addition and measured after 24 hrs by luciferase reporter gene assay; assay type: cell-based; conditions: Homo sapiens
HEK293 [3] = assay: Inhibition of Wnt (unknown origin)/FLAG-tagged human beta-catenin signaling expressed in HEK293 cells harboring TCF/LEF-responsive luciferase at 100 nM measured after 24 hrs by luciferase reporter gene assay; assay type: cell-based
In short: (§1)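 HEK293 cells were transfected for 16 h with TOPFlash or FOPFlash, Renilla, and pcDNA3 wild-type or S33Y β-catenin. Compound was then added for a further 24 h. Firefly/Renilla dual-luciferase ratio was the read-out.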

HEK293 [4] = assay: Inhibition of Wnt (unknown origin)/FLAG-tagged human beta-catenin S33Y mutant signaling expressed in HEK293 cells harboring TCF/LEF-responsive luciferase at 100 nM measured after 24 hrs by luciferase reporter gene assay; assay type: cell-based; in short: as §1
HEK293 [5] = assay: Inhibition of Wnt/beta-catenin/Axin signaling (unknown origin) expressed in HEK293 cells assessed as increase in Axin binding to beta-catenin after 12 hrs by immunoprecipitation method; assay type: cell-based; conditions: Homo sapiens
HEK293 [6] = assay: Inhibition of Wnt/beta-catenin signaling (unknown origin) expressed in HEK293 cells assessed as increase in GSK3beta binding to beta-catenin after 12 hrs by immunoprecipitation method; assay type: cell-based; conditions: Homo sapiens
Mus musculus [7] = species: Mus musculus; assay: Inhibition of Wnt/beta-catenin/Axin signaling in mouse hepatocytes assessed as decrease in G6PASE mRNA level at 5 uM by qPCR analysis; assay type: cell-based
In short: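 Normal mouse hepatocytes were treated with 5 μM compound, and lipogenic and gluconeogenic gene mRNA was measured by qPCR; mean ± S.D. of triplicates.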

[8] = Toxicity in high fat diet fed mouse up to 200 mg/kg, ip by LC-MS analysis; assay type: organism-based; conditions: in vivo
Mus musculus [9] = assay: Decrease in hepatic SCD1 mRNA level in high fat diet fed C57BL/6J mouse at 40 mg/kg, ip administered every 2 days for 11 weeks by qPCR analysis; assay type: functional, organism-based
In short: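 Male mice, 8 weeks old, fed a 45% kcal fat diet for 6 weeks, then dosed i.p. every 2 days in corn oil vehicle for 11 weeks. Liver mRNA of the indicated genes was quantified at sacrifice; mean ± SEM, n = 5 per group.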

Mus musculus [10] = assay: Effect on hepatic Glp1 mRNA level in normal chow diet fed C57BL/6J mouse at 40 mg/kg, ip administered every 2 days for 11 weeks by qPCR analysis; assay type: ADME, organism-based; conditions: in vivo
In short: (§2)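 Male mice, 8 weeks old, kept on normal chow throughout and dosed i.p. every 2 days in corn oil vehicle for 11 weeks. Body weight gain, liver/body weight ratio, and liver mRNA of the indicated genes were measured at sacrifice; mean ± SEM, n = 5 per group where stated.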

Mus musculus [11] = assay: Effect on hepatic PEPCK mRNA level in normal chow diet fed C57BL/6J mouse at 40 mg/kg, ip administered every 2 days for 11 weeks by qPCR analysis; assay type: ADME, organism-based; conditions: in vivo; in short: as §2
Mus musculus [12] = assay: Effect on hepatic SREBP1 mRNA level in normal chow diet fed C57BL/6J mouse at 40 mg/kg, ip administered every 2 days for 11 weeks by qPCR analysis; assay type: ADME, organism-based; conditions: in vivo; in short: as §2
Mus musculus [13] = assay: Effect on hepatic SCD1 mRNA level in normal chow diet fed C57BL/6J mouse at 40 mg/kg, ip administered every 2 days for 11 weeks by qPCR analysis; assay type: ADME, organism-based; conditions: in vivo; in short: as §2
Mus musculus [14] = assay: Effect on hepatic ACC1 mRNA level in normal chow diet fed C57BL/6J mouse at 40 mg/kg, ip administered every 2 days for 11 weeks by qPCR analysis; assay type: ADME, organism-based; conditions: in vivo; in short: as §2
Mus musculus [15] = assay: Effect on hepatic ACOT4 mRNA level in normal chow diet fed C57BL/6J mouse at 40 mg/kg, ip administered every 2 days for 11 weeks by qPCR analysis; assay type: ADME, organism-based; conditions: in vivo; in short: as §2
Mus musculus [16] = assay: Decrease in body weight gain in high fat diet fed C57BL/6J mouse at 40 mg/kg, ip administered every 2 days for 11 weeks; assay type: functional, organism-based
In short: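 Male mice, 8 weeks old, 24–27 g, given a 45% kcal fat diet for 6 weeks, then dosed i.p. every 2 days in corn oil vehicle with the diet continued. Sacrifice was about 24 h after the last dose. Liver was examined by H&E. Liver and serum triglyceride were measured by kit. Serum chemistry was included, and liver/body weight ratio was calculated.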

[17] = Toxicity in high fat diet fed C57BL/6J mouse assessed as serum alkaline phosphatase level at 40 mg/kg, ip administered every 2 days for 11 weeks (reference value: 58.3 +/- 3.8 U/L); assay type: organism-based; conditions: in vivo
[18] = Toxicity in high fat diet fed C57BL/6J mouse assessed as serum AST level at 40 mg/kg, ip administered every 2 days for 11 weeks (reference value: 131 +/- 15.6 U/L); assay type: organism-based; conditions: in vivo
[19] = Toxicity in high fat diet fed C57BL/6J mouse assessed as serum BUN level at 40 mg/kg, ip administered every 2 days for 11 weeks (reference value: 17.3 +/- 0.5 mg/dl); assay type: organism-based; conditions: in vivo
[20] = Toxicity in normal chow diet fed C57BL/6J mouse assessed as serum creatinine level at 40 mg/kg, ip administered every 2 days for 11 weeks by Jaffe's reaction analysis (reference value: 0.2 +/- 0.01 mg/dl); assay type: organism-based; conditions: in vivo
[21] = Toxicity in normal chow diet fed C57BL/6J mouse assessed as serum BUN level at 40 mg/kg, ip administered every 2 days for 11 weeks (reference value: 19 +/- 1.8 mg/dl); assay type: organism-based; conditions: in vivo

inhibition (Mus musculus [7]): Active
Structure (SMILES): Cc1ccccc1-n1nnc(C(=O)Nc2ccc3ccccc3n2)c1C
inhibition (HEK293 [1]): Active
inhibition (HEK293 [2]): Active
inhibition (HEK293 [3]): Active
inhibition (HEK293 [4]): Active
inhibition (HEK293 [5]): Active
inhibition (HEK293 [6]): Active
Activity [8]: Non-Toxic
Activity (Mus musculus [9]): Active
Activity (Mus musculus [10]): Non-Toxic
Activity (Mus musculus [11]): Non-Toxic
Activity (Mus musculus [12]): Non-Toxic
Activity (Mus musculus [13]): Non-Toxic
Activity (Mus musculus [14]): Non-Toxic
Activity (Mus musculus [15]): Non-Toxic
Activity (Mus musculus [16]): Active
Activity [17]: 51 U/L
Activity [18]: 94.8 U/L
Activity [19]: 14.8 mg/dL
Activity [20]: 0.2 mg/dL
Activity [21]: 21.8 mg/dL

From ChEMBL document CHEMBL4371095, “Triazole-Based Inhibitors of the Wnt/β-Catenin Signaling Pathway Improve Glucose and Lipid Metabolisms in Diet-Induced Obese Mice” (J Med Chem, 2019)
